Data from ChEMBL document CHEMBL2380223, “A thiocarbamate inhibitor of endothelial lipase raises HDL cholesterol levels in mice” (Bioorg Med Chem Lett, 2013).
Values belong to the molecule of their own block, whether it stands above or below them. Active and inactive are the calls of the source. No cut-off for these calls is given here.

Columns and labels:
Endothelial lipase [1] = molecular target: T1, Endothelial lipase (Mus musculus, UniProt Q9WVG5); assay: Inhibition of mouse EL expressed in HEK293 cells using PED-A1 as substrate by spectrophotometry; format: cell-based
T1 sequence (Q9WVG5 whole entry): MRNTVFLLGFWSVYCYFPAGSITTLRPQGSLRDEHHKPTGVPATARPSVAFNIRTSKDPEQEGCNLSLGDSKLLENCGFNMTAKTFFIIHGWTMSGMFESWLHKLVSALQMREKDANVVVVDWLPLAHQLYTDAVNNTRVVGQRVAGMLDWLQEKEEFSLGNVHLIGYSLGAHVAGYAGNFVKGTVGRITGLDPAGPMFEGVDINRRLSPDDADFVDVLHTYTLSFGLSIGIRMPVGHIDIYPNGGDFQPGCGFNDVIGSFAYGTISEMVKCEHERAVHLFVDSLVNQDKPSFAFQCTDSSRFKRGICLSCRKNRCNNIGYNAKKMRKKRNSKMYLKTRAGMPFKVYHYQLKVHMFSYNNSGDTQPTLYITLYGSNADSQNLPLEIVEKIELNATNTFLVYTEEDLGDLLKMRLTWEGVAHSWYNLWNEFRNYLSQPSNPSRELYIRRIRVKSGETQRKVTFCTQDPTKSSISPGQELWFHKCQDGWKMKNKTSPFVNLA

Endothelial lipase [2] = molecular target: T2, Endothelial lipase (Homo sapiens, UniProt Q9Y5X9); assay: (§1) Time dependent inhibition of human EL (19 to 500) expressed in HEK293 cells using PED-A1 as substrate by spectrophotometry; format: cell-based
T2 sequence (Q9Y5X9 whole entry): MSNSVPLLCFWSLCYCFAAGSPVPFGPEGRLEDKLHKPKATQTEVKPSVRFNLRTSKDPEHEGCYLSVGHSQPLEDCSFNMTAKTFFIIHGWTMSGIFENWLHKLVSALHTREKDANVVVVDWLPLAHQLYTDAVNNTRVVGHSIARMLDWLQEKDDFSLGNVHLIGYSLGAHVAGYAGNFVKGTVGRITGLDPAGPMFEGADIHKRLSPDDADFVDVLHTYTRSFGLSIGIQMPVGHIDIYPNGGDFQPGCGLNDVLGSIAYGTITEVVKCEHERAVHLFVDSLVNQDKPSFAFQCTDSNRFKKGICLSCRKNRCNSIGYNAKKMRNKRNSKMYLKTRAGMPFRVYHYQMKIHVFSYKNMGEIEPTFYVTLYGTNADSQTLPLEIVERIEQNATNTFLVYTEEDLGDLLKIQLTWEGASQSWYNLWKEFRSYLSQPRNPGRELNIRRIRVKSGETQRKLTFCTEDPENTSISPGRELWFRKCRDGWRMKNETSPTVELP

[3] = molecular target: T3, Endothelial lipase (Homo sapiens) (UniProt Q9Y5X9); assay: as §1; format: cell-based
T3 sequence (whole entry): T2 sequence (Q9Y5X9 whole entry)

[4] = molecular target: Endothelial lipase (Mus musculus) (UniProt Q9WVG5); assay: Inhibition of EL in C57BL/6J HL-/- mouse assessed as elevated plasma phospholipid level at 30 to 100 mg/kg, ip bid for 2 days followed by a dose on 3rd day morning measured 1 hr post last dose
Mus musculus [5] = assay: Inhibition of EL in C57BL/6J HL-/- mouse assessed as elevated plasma HDL-C level at 30 to 100 mg/kg, ip bid for 2 days followed by a dose on 3rd day morning measured 1 hr post last dose; format: functional, organism-based
How it was run: (§2)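 C57BL/6J HL-/- (hepatic lipase knockout) mice dosed intraperitoneally with compound or vehicle for three days, at 10, 30 and 100 mg/kg. Plasma lipoproteins, including HDL-C, measured 1 h after the last dose. Percent increase is calculated against vehicle-treated controls, with significance testing between groups.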

Lipoprotein lipase = molecular target: T4, Lipoprotein lipase (Homo sapiens, UniProt P06858); assay: Inhibition of human LPL expressed in HEK293 cells using PED-A1 as substrate by spectrophotometry
T4 sequence (P06858 whole entry): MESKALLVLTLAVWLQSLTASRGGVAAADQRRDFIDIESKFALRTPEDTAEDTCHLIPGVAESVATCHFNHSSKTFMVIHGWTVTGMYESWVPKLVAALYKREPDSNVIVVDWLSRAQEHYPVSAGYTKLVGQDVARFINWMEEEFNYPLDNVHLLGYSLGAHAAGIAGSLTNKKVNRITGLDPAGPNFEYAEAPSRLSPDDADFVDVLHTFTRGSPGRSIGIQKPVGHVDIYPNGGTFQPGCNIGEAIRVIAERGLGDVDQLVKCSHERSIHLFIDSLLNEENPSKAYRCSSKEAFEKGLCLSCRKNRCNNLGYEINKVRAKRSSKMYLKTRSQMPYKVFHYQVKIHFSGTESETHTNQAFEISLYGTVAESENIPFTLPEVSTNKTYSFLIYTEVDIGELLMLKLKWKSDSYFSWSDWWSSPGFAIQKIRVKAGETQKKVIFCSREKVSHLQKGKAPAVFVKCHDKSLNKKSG

Mus musculus [6] = assay: Increase in plasma HDL-C level in C57BL/6J HL-/- mouse at 100 mg/kg, ip administered for 2 days followed by a dose on 3rd day morning measured 1 hr post last dose relative to vehicle-treated control; format: functional; settings: route intraperitoneal; how it was run: as §2
[7] = molecular target: T5, Hepatic triacylglycerol lipase (Homo sapiens, UniProt P11150); assay: Inhibition of human HL expressed in HEK293 cells using PED-A1 as substrate by spectrophotometry
T5 sequence (P11150 whole entry): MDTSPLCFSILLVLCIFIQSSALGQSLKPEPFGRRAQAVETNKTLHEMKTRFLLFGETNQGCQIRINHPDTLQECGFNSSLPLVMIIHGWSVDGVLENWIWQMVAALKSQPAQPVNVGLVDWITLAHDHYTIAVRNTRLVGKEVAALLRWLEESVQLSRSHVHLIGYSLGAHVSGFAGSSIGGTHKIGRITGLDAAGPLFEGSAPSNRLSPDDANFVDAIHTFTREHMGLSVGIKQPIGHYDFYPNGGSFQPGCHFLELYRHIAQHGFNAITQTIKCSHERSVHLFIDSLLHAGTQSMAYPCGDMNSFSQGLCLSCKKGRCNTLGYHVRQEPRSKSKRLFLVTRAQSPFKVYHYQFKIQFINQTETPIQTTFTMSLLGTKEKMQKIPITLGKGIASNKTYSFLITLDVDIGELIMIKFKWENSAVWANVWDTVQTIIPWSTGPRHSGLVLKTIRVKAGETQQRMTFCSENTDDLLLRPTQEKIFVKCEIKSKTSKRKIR

Plasma = assay: Plasma concentration in ip dosed C57BL/6J HL-/- mouse administered for 3 days measured 1 hr post last dose; format: ADME, organism-based; settings: in vivo
How it was run: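 In HL-/- mice given intraperitoneal doses (10, 30, 100 mg/kg) for three days, plasma compound concentrations were measured 1 h after the final dose. In individual animals, these were correlated with plasma HDL-C and phospholipids.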

Mus musculus [8] = assay: Increase in plasma HDL-C level in C57BL/6J HL-/- mouse at 30 mg/kg, ip administered for 2 days followed by a dose on 3rd day morning measured 1 hr post last dose relative to vehicle-treated control; format: functional; settings: route intraperitoneal; how it was run: as §2
Mus musculus [9] = assay: Increase in plasma HDL-C level in C57BL/6J mouse at 100 mg/kg, ip administered for 2 days followed by a dose on 3rd day morning measured 1 hr post last dose relative to vehicle-treated control; format: functional; settings: route intraperitoneal
How it was run: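 C57BL/6J mice given vehicle or compound intraperitoneally, five doses over three days; plasma HDL-C measured 1 h after the last dose. Tested at 100 mg/kg. Change is expressed relative to vehicle controls, as means ± SD, n = 8 per group, with significance tested against the vehicle group.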

IC50 (Endothelial lipase [1]): > 33000 nM
Structure (SMILES): O=C(NCCCCCCc1ccccc1)OCc1ccccc1F

IC50 (Endothelial lipase [1]): 470 nM
Structure (SMILES): O=C(NCCCCCCc1ccccc1)Oc1ccccc1F

IC50 (Endothelial lipase [2]): 23 nM
Structure (SMILES): O=C(NCCCCCOc1cc(F)cc(F)c1)SCc1nnc(-c2ccccc2)o1

inhibition [3]: Active
IC50 (Lipoprotein lipase): 1690 nM
IC50 [7]: 1360 nM
Drug uptake (Plasma): Dose-dependent effect
IC50 (Endothelial lipase [1]): 680 nM
Structure (SMILES): O=C(NCCCCCCc1ccccc1)SCc1ccccc1F
Activity [4]: Active
Activity (Mus musculus [5]): Active
Activity (Mus musculus [6]): 77%
Activity (Mus musculus [8]): 23%
Activity (Mus musculus [9]): 37%
